Data published in ChEMBL document CHEMBL1125708, “Synthesis and antiviral activity of 5-heteroaryl-substituted 2'-deoxyuridines” (1991).
In brackets after ≈: the same amount, converted by molar mass.

Columns and labels:
Details in all cases: Homo sapiens
[1] = tested on: E6SM; assay: Minimum inhibitory concentration required to reduce virus induced cytopathicity in embryonic skin muscle (E6SM) cell culture of virus HSV-1 (Mc Intyre) was measured; type: functional
[2] = tested on: E6SM; assay: Minimum inhibitory concentration required to reduce virus induced cytopathicity in embryonic skin muscle (E6SM) cell culture of virus HSV-1( F) was measured; type: functional
[3] = tested on: E6SM; assay: Minimum inhibitory concentration required to reduce virus induced cytopathicity in embryonic skin muscle (E6SM) cell culture of virus HSV-2 (196) was measured.; type: functional
[4] = tested on: E6SM; assay: Minimum inhibitory concentration required to reduce virus induced cytopathicity in embryonic skin muscle (E6SM) cell culture of virus HSV-2 (G) was measured; type: functional
[5] = tested on: E6SM; assay: Minimum inhibitory concentration required to reduce virus induced cytopathicity in embryonic skin muscle (E6SM) cell culture of virus HSV-2 (Lyons) was measured.; type: functional
[6] = tested on: E6SM; assay: Minimum inhibitory concentration required to reduce virus induced cytopathicity in embryonic skin muscle (E6SM) cell culture of virus TK- HSV-1 (B2006) was measured; type: functional
[7] = tested on: E6SM; assay: Minimum inhibitory concentration required to reduce virus induced cytopathicity in embryonic skin muscle (E6SM) cell culture of virus TK- HSV-1 (VMW1837) was measured; type: functional
[8] = tested on: HEL; assay: (§1) Minimum inhibitory concentration required to reduce virus induced cytopathicity in embryonic skin muscle (E6SM) cell culture of virus VSV was measured; type: functional
[9] = tested on: E6SM; assay: Minimum inhibitory concentration required to cause a microscopically detectable change in normal cell morphology; type: functional
Outline: (§2)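 Cytotoxicity was judged by microscopic inspection of uninfected cell monolayers in microtiter plates. The value is the minimum concentration causing a microscopically detectable change in normal cell morphology.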

[10] = tested on: E6SM; assay: Minimum inhibitory concentration required to reduce virus induced cytopathicity in embryonic skin muscle (E6SM) cell culture of virus HSV-1 (KOS) was measured; type: functional
[11] = tested on: HEL; assay: In vitro antiviral activity and cytotoxicity, and minimum inhibitory concentration required to reduce cell growth by 50% in HEL cell culture; type: functional
Outline: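 Cytotoxicity was measured as inhibition of growth of human embryonic lung (HEL) cells seeded in 96-well microtiter plates. The value is the concentration reducing cell growth by 50%.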

[12] = tested on: HEL; assay: Minimum inhibitory concentration required to reduce virus induced plaque formation in HEL cell culture of virus VZS (OKA) was measured; type: functional
Outline: (§3)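 Plaque-reduction assay in human embryonic lung (HEL) cells in 96-well microtiter plates. VZV strains were Oka and YS, plus TK-deficient 07-1 and YS-R. CMV strains were AD169 and Davis. The value is the concentration reducing virus plaque formation by 50%.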

[13] = tested on: HEL; assay: Minimum inhibitory concentration required to reduce virus induced plaque formation in HEL cell culture of virus TK- VZV (YS-R) was measured; type: functional; outline: as §3
[14] = tested on: HEL; assay: Minimum inhibitory concentration required to reduce virus induced plaque formation in HEL cell culture of virus VZS (YS) was measured; type: functional; outline: as §3
[15] = tested on: HEL; assay: Minimum inhibitory concentration required to reduce virus induced plaque formation in HEL cell culture of virus CMV (AD169) was measured; type: functional; outline: as §3
[16] = tested on: HEL; assay: Minimum inhibitory concentration required to reduce virus induced plaque formation in HEL cell culture of virus CMV (Davis) was measured; type: functional; outline: as §3
[17] = tested on: HEL; assay: Minimum inhibitory concentration required to reduce virus induced plaque formation in HEL cell culture of virus TK- VZV (07-1) was measured; type: functional; outline: as §3
[18] = tested on: E6SM; assay: Minimum inhibitory concentration required to reduce virus induced cytopathicity in embryonic skin muscle (E6SM) cell culture of virus VV was measured
[19] = tested on: E6SM; assay: Minimum inhibitory concentration required to reduce virus induced cytopathicity in embryonic skin muscle (E6SM) cell culture of virus HSV-2 (196) was measured; type: functional
[20] = tested on: E6SM; assay: as §1; type: functional
[21] = tested on: E6SM; assay: Minimum inhibitory concentration required to reduce virus induced cytopathicity in embryonic skin muscle (E6SM) cell culture of virus VV was measured; type: functional
[22] = tested on: E6SM; assay: minimum inhibitory concentration required to reduce virus induced cytopathicity in embryonic skin muscle (E6SM) cell culture of virus HSV-2 (Lyons) was measured.; type: functional
[23] = tested on: HEL; assay: Minimum concentration required to reduce virus induced plaque formation in HEL cell culture of virus TK- VZV (YS-R) was measured; type: functional; outline: as §3
[24] = tested on: HEL; assay: minimum inhibitory concentration required to reduce virus induced plaque formation in HEL cell culture of virus VZS (YS) was measured.; type: functional; outline: as §3
[25] = tested on: E6SM; assay: minimum inhibitory concentration required to cause a microscopically detectable change in normal cell morphology; type: functional; outline: as §2

Row | Compound | MIC [1] [µg/mL] | MIC [2] [µg/mL] | MIC [3] [µg/mL] | MIC [4] [µg/mL] | MIC [5] [µg/mL] | MIC [6] [µg/mL] | MIC [7] [µg/mL] | MIC [9] [µg/mL] | MIC [10] [µg/mL] | MIC [11] [µg/mL] | MIC [12] [µg/mL] | MIC [14] [µg/mL] | MIC [15] [µg/mL] | MIC [16] [µg/mL] | MIC [17] [µg/mL] | MIC [20] [µg/mL] | MIC [21] [µg/mL] | MIC [23] [µg/mL] | MIC [24] [µg/mL] | also measured
1 | O=c1[nH]c(=O)n([C@H]2C[C@H](O)[C@@H](CO)O2)cc1/C=C/Br [BRIVUDINE] | 0.07 (≈ 0.21 µM) | 0.07 (≈ 0.21 µM) | > 400 | 10 (≈ 30 µM) | > 400 | 100 (≈ 300 µM) | > 400 | > 400 | 0.07 (≈ 0.21 µM) | 200 (≈ 600 µM) | 0.003 (≈ 0.00901 µM) | 0.003 (≈ 0.00901 µM) | 250 (≈ 750 µM) | 250 (≈ 750 µM) | 8 (≈ 24 µM) |  |  |  |  | MIC [8]: > 400 µg/mL; MIC [13]: 0.4 µg/mL (≈ 1.2 µM); MIC [18]: 1 µg/mL (≈ 3 µM)
2 | O=c1[nH]c(=O)n([C@H]2C[C@H](O)[C@@H](CO)O2)cc1-c1cc(Br)no1 | 2 (≈ 5.35 µM) | 2 (≈ 5.35 µM) |  | > 200 |  | > 400 | > 400 | > 400 | 7 (≈ 18.7 µM) | > 50 | 0.09 (≈ 0.241 µM) | 0.24 (≈ 0.641 µM) | > 100 | > 100 | > 100 | > 400 | > 400 | > 100 |  | MIC [19]: > 400 µg/mL; MIC [22]: > 400 µg/mL
3 | O=c1[nH]c(=O)n([C@H]2C[C@H](O)[C@@H](CO)O2)cc1-c1cc(-c2ccc(Cl)cc2)no1 | > 40 | > 40 | > 40 | > 40 | > 40 | > 40 | > 40 | > 40 | > 40 | > 200 | 9 (≈ 22.2 µM) |  | 7 (≈ 17.3 µM) | 7 (≈ 17.3 µM) | 22 (≈ 54.2 µM) | > 40 | > 40 | 77 (≈ 190 µM) | > 40 | 
4 | O=c1[nH]c(=O)n([C@H]2C[C@H](O)[C@@H](CO)O2)cc1-c1cc(-c2ccccc2)no1 | > 40 | > 40 | > 40 | > 40 | > 40 | > 40 | > 40 |  | > 40 | > 200 | 38 (≈ 102 µM) |  | 25 (≈ 67.3 µM) | 25 (≈ 67.3 µM) | 61 (≈ 164 µM) | > 40 | > 40 | > 100 | 73 (≈ 197 µM) | MIC [25]: > 40 µg/mL
